Where no end group is shown, it is not given here.
Experiments:
[1] = test system: NOD mouse type A insulin-reactive CD4 T cells; assay: IL-2 secretion; type: cell-based; conditions: sample titration, IL-2 after 24 h (Fig. 2A)
In short: (§1)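 Equal numbers of T-cell hybridomas or TCR-transduced avatars and paraformaldehyde-fixed M12.C3.g7 (IAg7) B-lymphoma APCs are cultured overnight with peptide titrations up to 100 μg/mL. Peptides have B:19 C→A and are >95% pure, with an IAg7-binding HEL peptide as negative control. IL-2 is read by HT-2 growth/survival or ELISA. Potency is the log10 shift of parallel third-order polynomial fits versus WT8E9R (=1), averaged over three titrations.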

[2] = test system: NOD mouse type B insulin-reactive CD4 T cells; assay: IL-2 secretion; type: cell-based; conditions: sample titration, IL-2 after 24 h (Fig. 2A)
In short: as §1

[3] = test system: CD4 T cells of human T1D patients; conditions: HLA-DQ8; ref [14], [15]; cited from earlier work
IA^g7 = conditions: natural R at p9; ref [16]; cited from earlier work

## 8E9E: soluble mutated B:12–22 peptide, p9 R to E, B:19 C changed to A
[1]
  potency relative to WT8E9R: about 100 ×
[2]
  potency compared with WT8E9R: no better than the WT peptide

## B:11–23 peptide: versions of the B:11–23 peptide (identical between mice and humans) presented by DQ8 (LVEALYLVCGERG; ends and bridges not checked; UniProt P01308 35-47, looked up, fragment)
[3]
  human T-cell response to peptide bound to DQ8: only when B:22R is mutated to E

## SHLVEALYLVCGERG [B:9–23]
IA^g7
  binding to IA^g7 in R3: greatly interferes with binding

## B:22R to E mutated peptide: B:9–23 peptide with B:22R (p9) mutated to E, earlier work
[3]
  human T-cell response to peptide bound to DQ8: dramatically improved T-cell response
